Laboratory results reported in ChEMBL document CHEMBL1944538, “Synthetic peptides derived from the sequence of a lasso peptide microcin J25 show antibacterial activity” (Bioorg Med Chem, 2012).
≈ marks a conversion by molar mass, not a printed value. Calls of active or inactive are those of the source. The calls are words filed in the database; no cut-off is given here. Positions of bridges follow the written chain, without caps; N, C: chain ends. Residues, ends and D or L forms follow the SMILES beside them.

Tests used:
Enterococcus faecalis = assay: Antibacterial activity against Enterococcus faecalis ATCC 19433; format: functional, organism-based
Staphylococcus aureus = assay: Antibacterial activity against Staphylococcus aureus ATCC 6538; format: functional, organism-based
Escherichia coli [1] = assay: Antibacterial activity against Escherichia coli MC4100 up to 250 uM after 24 hrs by liquid growth inhibition assay; format: functional, organism-based
In short: (§1)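 Liquid broth microdilution in LB. Peptide stocks were made in 20% methanol/water (1 or 2.5 mM), then serially doubled in water to final 0.01–100 or 0.5–250 µM. Inoculum was diluted to OD620 0.02–0.05. Plates ran 24 h at 37 °C and were read at OD620. MIC was the lowest concentration giving 100% growth inhibition (0.05 AU). Triplicate wells, three repeat experiments.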

Escherichia coli [2] = assay: Antibacterial activity against Escherichia coli DH5alpha up to 250 uM after 24 hrs by liquid growth inhibition assay; format: functional, organism-based; details: DH5[alpha]; in short: as §1
[3] = tested on: Salmonella enterica subsp. enterica serovar Choleraesuis; assay: Antibacterial activity against Salmonella choleraesuis ATCC 10708 up to 250 uM after 24 hrs by liquid growth inhibition assay; format: functional
Salmonella paratyphi = assay: Antibacterial activity against Salmonella paratyphi up to 250 uM after 24 hrs by liquid growth inhibition assay; format: functional, organism-based; details: Salmonella enterica subsp. enterica serovar Paratyphi A
[4] = tested on: Salmonella enterica subsp. enterica serovar Montevideo; assay: Antibacterial activity against Salmonella montevideo 20 up to 250 uM after 24 hrs by liquid growth inhibition assay; format: functional; in short: as §1
[5] = tested on: Salmonella enterica subsp. enterica serovar Heidelberg; assay: Antibacterial activity against Salmonella heidelberg ATCC 8326 up to 250 uM after 24 hrs by liquid growth inhibition assay; format: functional; in short: as §1
Salmonella typhimurium [6] = assay: Antibacterial activity against Salmonella Typhimurium ATCC 13311 up to 250 uM after 24 hrs by liquid growth inhibition assay; format: functional, organism-based; details: Salmonella enterica subsp. enterica serovar Typhimurium; in short: as §1
Salmonella typhimurium [7] = assay: Antibacterial activity against Salmonella Typhimurium AFLB 25 up to 250 uM after 24 hrs by liquid growth inhibition assay; format: functional, organism-based; details: Salmonella enterica subsp. enterica serovar Typhimurium; in short: as §1
Salmonella enteritidis [8] = assay: Antibacterial activity against Salmonella enteritidis AFLB 81 up to 250 uM after 24 hrs by liquid growth inhibition assay; format: functional, organism-based; details: Salmonella enterica subsp. enterica serovar Enteritidis; in short: as §1
Salmonella enteritidis [9] = assay: Antibacterial activity against Salmonella enteritidis AFLB 41 up to 250 uM after 24 hrs by liquid growth inhibition assay; format: functional, organism-based; details: Salmonella enterica subsp. enterica serovar Enteritidis; in short: as §1
Salmonella enteritidis [10] = assay: Antibacterial activity against Salmonella enteritidis AFLB 11 up to 250 uM after 24 hrs by liquid growth inhibition assay; format: functional, organism-based; details: Salmonella enterica subsp. enterica serovar Enteritidis; in short: as §1
Salmonella enteritidis [11] = assay: Antibacterial activity against Salmonella enteritidis ATCC 13076 up to 250 uM after 24 hrs by liquid growth inhibition assay; format: functional, organism-based; details: Salmonella enterica subsp. enterica serovar Enteritidis; in short: as §1
Salmonella enteritidis [12] = assay: Antibacterial activity against Salmonella enteritidis PT8 up to 250 uM after 24 hrs by liquid growth inhibition assay; format: functional, organism-based; details: Salmonella enterica subsp. enterica serovar Enteritidis; in short: as §1
[13] = tested on: Salmonella enterica subsp. enterica serovar Newport; assay: Antibacterial activity against Salmonella newport clinical isolate up to 250 uM after 24 hrs by liquid growth inhibition assay; format: functional; in short: as §1
[14] = Cytotoxicity against human MDA-MB-435 cells assessed as cell viability at 0.3 to 100 uM after 24 hrs by MTT assay; format: cell-based; details: read-out: Activity
In short: (§2)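 MTT assay. MDA-MB-435 cells were kept in RPMI 1640 and MCF7 cells in DMEM, both with 10% FBS, penicillin and streptomycin, at 37 °C and 5% CO2. Cells were seeded at 1×10^4/well and grown 24 h. Samples came from 1 mM stocks in 10% DMSO/water, twofold diluted to 0.3125–100 µM, and applied for 24 h. MTT (5 mg/mL) was added for 3.5 h, then DMSO solubilization and A570. Viability is relative to untreated cells; triplicate, mean.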

[15] = Cytotoxicity against human MCF7 cells assessed as cell viability at 0.3 to 100 uM after 24 hrs by MTT assay; format: cell-based; details: read-out: Activity; in short: as §2
[16] = Stability of the compound at 200 uM after overnight incubation by spot on lawn method in the presence of chymotrypsin; format: ADME
[17] = Stability of the compound at 150 uM after 30 mins by RP-HPLC analysis in the presence of pepsin; format: ADME; details: 0.5 h
In short: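 Peptide (150 µM) was incubated at 37 °C with pepsin (4% w/w) in 0.1 N HCl. Aliquots taken at 0 and 30 min were quenched into 0.1 N NaOH/70% methanol and centrifuged. Supernatant was analysed by C18 RP-HPLC (15–50% isopropanol/water, 0.05% TFA, 35 min, UV 220 nm). Fragments were identified by MALDI-TOF.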

[18] = Bactericidal activity against Salmonella newport clinical isolate after 24 hrs; format: functional, Salmonella enterica subsp. enterica serovar Newport; details: Salmonella enterica
In short: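 For MBC, 10 µL from each clear well of the 24 h, 37 °C LB broth-dilution plate was spread on LB agar and incubated 24 h at 37 °C. MBC was the lowest concentration giving no growth on agar.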

[19] = Antibacterial activity against Salmonella newport clinical isolate after 24 hrs by liquid growth inhibition assay; format: functional, Salmonella enterica subsp. enterica serovar Newport; details: Salmonella enterica; in short: as §1
[20] = tested on: Salmonella enterica subsp. enterica serovar Newport; assay: Inhibition of oxygen consumption in Salmonella newport clinical isolate at 30 uM after 35 mins by Gilson Clarke oxygraph analysis; format: functional
In short: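 Cells were held 35 min at 37 °C with peptide at the stated concentration. Respiration rate over the next 5 min was measured polarographically with a Clark electrode oxygraph at 37 °C. Results are percent of a peptide-free control; three independent experiments, mean ± SD.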

[21] = Thermostability in boiling water after 3 hrs; format: physicochemical; details: buffer

Structure (SMILES) | Activity (Enterococcus faecalis) | Activity (Staphylococcus aureus) | Activity (Escherichia coli [1]) | Activity (Escherichia coli [2]) | Activity [3] | Activity (Salmonella paratyphi) | Activity [4] | Activity [5] | Activity (Salmonella typhimurium [6]) | Activity (Salmonella typhimurium [7]) | Activity (Salmonella enteritidis [8]) | Activity (Salmonella enteritidis [9]) | Activity (Salmonella enteritidis [10]) | Activity (Salmonella enteritidis [11]) | Activity (Salmonella enteritidis [12]) | viability at 24 h, up to 100 µM [14] | viability at 24 h, up to 100 µM [15] | further results
CC[C@H](C)[C@@H]1NC(=O)[C@@H]2CCCN2C(=O)CNC(=O)CNC(=O)[C@H](CCCNC(=N)N)NC(=O)CNC(=O)[C@H](C(C)C)NC(=O)[C@H](Cc2ccccc2)NC(=O)[C@H](Cc2ccc(O)cc2)NC(=O)[C@@H]2CSSC[C@H](NC(=O)[C@H](CCC(=O)O)NC1=O)C(=O)NCC(=O)N[C@@H](C)C(=O)NCC(=O)N[C@@H](Cc1cnc[nH]1)C(=O)N[C@@H](C(C)C)C(=O)N1CCC[C@H]1C(=O)N2 (cyclo(AGHVPCYFVGRGGPIECG); disulfide 6-17) | inactive | inactive | inactive | inactive | inactive | inactive | inactive | inactive | inactive | inactive | inactive | inactive | inactive | inactive | inactive | > 90% | > 90% | Activity [13]: inactive
CC[C@H](C)[C@H](NC(=O)[C@@H]1CCCN1C(=O)[C@@H](NC(=O)CNC(=O)[C@H](CCCNC(=N)N)NC(=O)CNC(=O)[C@@H](NC(=O)[C@H](Cc1ccccc1)NC(=O)[C@H](Cc1ccc(O)cc1)NC(=O)[C@@H]1CSSC[C@H](N)C(=O)NCC(=O)N[C@@H](C)C(=O)NCC(=O)N[C@@H](Cc2ccccc2)C(=O)N[C@@H](Cc2cnc[nH]2)C(=O)N[C@@H](C(C)C)C(=O)N2CCC[C@H]2C(=O)N1)C(C)C)[C@@H](C)O)C(=O)N[C@@H](CO)C(=O)N[C@@H](Cc1ccccc1)C(=O)N[C@@H](Cc1ccc(O)cc1)C(=O)NCC(=O)O (H-CGAGFHVPCYFVGRGTPISFYG-OH; disulfide 1-9) | inactive | inactive | inactive | inactive | inactive | inactive | inactive | inactive | inactive | inactive | inactive | inactive | inactive | inactive | inactive | > 90% | > 90% | Stability [16]: Unstable; Stability [17]: Unstable; MBC [18]: 62.5 µM (≈ 146 µg/mL); MIC [19]: 30 µM (≈ 70 µg/mL); inhibition [20]: inactive; Stability [21]: Unstable
